Our source for the MIC values is ChEMBL document CHEMBL3272355, “Structure--activity relationships in cephalosporins prepared from penicillins. 1. 7beta-Acylamino derivatives of 3-benzyl- and 3-(3-pyridylmethyl)ceph-3-em-4-carboxylic acids” (1977).

Assay [1] concerns Staphylococcus aureus. Description: Antibacterial activity against Staphylococcus aureus Oxford assessed as growth inhibition after 18 hrs by serial dilution method. The class given is functional. A digest of the protocol: (§1)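 Agar dilution MIC: serial dilutions in nutrient agar, each spot-inoculated with 0.001 mL of undiluted overnight broth culture. MIC read after 18 h incubation at 37 °C.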

The subject of assay [2] is Staphylococcus aureus. Description: Antibacterial activity against beta-lactamase producing benzylpenicillin-resistant Staphylococcus aureus Russell assessed as growth inhibition after 18 hrs by serial dilution method. The class given is functional.
A further assay relates to Escherichia coli. Description: Antibacterial activity against Escherichia coli assessed as growth inhibition after 18 hrs by serial dilution method. The class given is functional. A digest of the protocol:
as §1

The next assay concerns Salmonella typhi. Description: Antibacterial activity against Salmonella typhi assessed as growth inhibition after 18 hrs by serial dilution method. The class given is functional, Salmonella enterica subsp. enterica serovar Typhi. The conditions noted are these: Salmonella enterica.
Another assay deals with Shigella sonnei. Description: Antibacterial activity against Shigella sonnei assessed as growth inhibition after 18 hrs by serial dilution method. The class given is functional. An outline of the steps:
as §1

Another assay deals with Klebsiella aerogenes. In words: Antibacterial activity against Klebsiella aerogenes assessed as growth inhibition after 18 hrs by serial dilution method. The class given is functional. An outline of the steps: as §1
The subject of another assay is Proteus mirabilis. In words: Antibacterial activity against Proteus mirabilis assessed as growth inhibition after 18 hrs by serial dilution method. The class given is functional. An outline of the steps:
as §1

As a reminder, the MIC is the lowest concentration that inhibits growth of the organism.

Molecules are shown by their SMILES. Values after ≈ are worked out from the molar mass of the structure shown.

Turning to `N[C@@H](C(=O)N[C@@H]1C(=O)N2C(C(=O)O)=C(Cc3cccnc3)CS[C@H]12)C1CC1`, the minimal inhibitory concentration (MIC) with Staphylococcus aureus [1] came out at 5 µg/mL (≈ 12.9 µM); in the assay on Staphylococcus aureus [2] it was 12.5 µg/mL (≈ 32.2 µM); with Escherichia coli, 500 µg/mL (≈ 1290 µM); with Salmonella typhi it was 250 µg/mL (≈ 644 µM); with Shigella sonnei, 250 µg/mL (≈ 644 µM); in the assay with Klebsiella aerogenes, 250 µg/mL (≈ 644 µM). In addition, the minimal inhibitory concentration (MIC) in the assay on Proteus mirabilis worked out at 500 µg/mL (≈ 1290 µM).
In the case of `N[C@@H](C(=O)N[C@@H]1C(=O)N2C(C(=O)O)=C(Cc3ccccc3)CS[C@H]12)c1ccccc1`, the minimum inhibitory concentration (MIC) with Staphylococcus aureus [1] came out at 0.1 µg/mL (≈ 0.236 µM); in the assay with Staphylococcus aureus [2] it was 2.5 µg/mL (≈ 5.9 µM); in the assay with Escherichia coli, 25 µg/mL (≈ 59 µM); in the assay with Salmonella typhi, 25 µg/mL (≈ 59 µM); in the assay with Shigella sonnei, 25 µg/mL (≈ 59 µM); in the assay on Klebsiella aerogenes, 25 µg/mL (≈ 59 µM). Also, the minimal inhibitory concentration (MIC) in the assay on Proteus mirabilis came to 50 µg/mL (≈ 118 µM).
Turning to `O=C(Cn1ncnn1)N[C@@H]1C(=O)N2C(C(=O)O)=C(Cc3ccccc3)CS[C@H]12`, the MIC in the assay on Staphylococcus aureus [1] was 0.12 µg/mL (≈ 0.3 µM); in the assay with Staphylococcus aureus [2], 1.25 µg/mL (≈ 3.12 µM); in the assay with Escherichia coli, over 500 µg/mL; in the assay with Salmonella typhi, over 500 µg/mL; in the assay with Shigella sonnei, 125 µg/mL (≈ 312 µM); with Klebsiella aerogenes, 500 µg/mL (≈ 1250 µM). Further, the MIC in the assay with Proteus mirabilis was determined as 125 µg/mL (≈ 312 µM).
As for `O=C(O)C1=C(Cc2cccnc2)CS[C@@H]2[C@H](NC(=O)[C@H](O)c3ccccc3)C(=O)N12`, the MIC was 0.25 µg/mL (≈ 0.588 µM) in the assay on Staphylococcus aureus [1]; 12.5 µg/mL (≈ 29.4 µM) in the assay with Staphylococcus aureus [2]; 2.5 µg/mL (≈ 5.88 µM) in the assay on Escherichia coli; 2.5 µg/mL (≈ 5.88 µM) in the assay on Salmonella typhi; 2.5 µg/mL (≈ 5.88 µM) in the assay on Shigella sonnei; 2.5 µg/mL (≈ 5.88 µM) in the assay with Klebsiella aerogenes. Further, in the assay on Proteus mirabilis, the minimal inhibitory concentration (MIC) turned out to be 5 µg/mL (≈ 11.8 µM).
In the case of `O=C(O)C1=C(Cc2cccnc2)CS[C@@H]2[C@H](NC(=O)C(C(=O)Oc3ccccc3)c3cccs3)C(=O)N12` (stereo not given in full), the minimal inhibitory concentration (MIC) was determined as 12.5 µg/mL (≈ 23.3 µM) in the assay on Staphylococcus aureus [1]; 12.5 µg/mL (≈ 23.3 µM) in the assay on Escherichia coli; 50 µg/mL (≈ 93.4 µM) in the assay with Salmonella typhi; 12.5 µg/mL (≈ 23.3 µM) with Shigella sonnei; 12.5 µg/mL (≈ 23.3 µM) with Klebsiella aerogenes; 12.5 µg/mL (≈ 23.3 µM) with Proteus mirabilis.
For the compound `O=C(CSc1ccncc1)N[C@@H]1C(=O)N2C(C(=O)O)=C(Cc3ccccc3)CS[C@H]12`, the minimal inhibitory concentration (MIC) was 0.05 µg/mL (≈ 0.113 µM) in the assay on Staphylococcus aureus [1]; 2.5 µg/mL (≈ 5.66 µM) with Staphylococcus aureus [2]; 250 µg/mL (≈ 566 µM) in the assay on Escherichia coli; 250 µg/mL (≈ 566 µM) with Salmonella typhi; 250 µg/mL (≈ 566 µM) with Shigella sonnei; over 500 µg/mL in the assay on Klebsiella aerogenes. The MIC in the assay on Proteus mirabilis is 250 µg/mL (≈ 566 µM).
For the compound `O=C(Cc1ccncc1)N[C@@H]1C(=O)N2C(C(=O)O)=C(Cc3cccnc3)CS[C@H]12`, the MIC with Staphylococcus aureus [1] was 0.12 µg/mL (≈ 0.292 µM); with Staphylococcus aureus [2] it was 25 µg/mL (≈ 60.9 µM); in the assay on Escherichia coli it was 25 µg/mL (≈ 60.9 µM); in the assay on Salmonella typhi it was 10 µg/mL (≈ 24.4 µM); in the assay with Shigella sonnei it was 25 µg/mL (≈ 60.9 µM); in the assay on Klebsiella aerogenes, 10 µg/mL (≈ 24.4 µM). In addition, the MIC in the assay with Proteus mirabilis was 10 µg/mL (≈ 24.4 µM).
Take `O=C(Cc1cccs1)N[C@@H]1C(=O)N2C(C(=O)O)=C(Cc3ccccc3)CS[C@H]12`: the MIC in the assay with Staphylococcus aureus [1] was 0.05 µg/mL (≈ 0.121 µM); in the assay with Staphylococcus aureus [2] it was 10 µg/mL (≈ 24.1 µM); in the assay on Escherichia coli it was 200 µg/mL (≈ 482 µM); with Salmonella typhi it was 200 µg/mL (≈ 482 µM); with Shigella sonnei, 200 µg/mL (≈ 482 µM); with Klebsiella aerogenes it was over 200 µg/mL. Moreover, in the assay with Proteus mirabilis, the MIC is over 200 µg/mL.
For `CC1=C(C(=O)O)N2C(=O)[C@@H](NC(=O)[C@H](N)c3ccccc3)[C@H]2SC1` [CEPHALEXIN ANHYDROUS], the minimum inhibitory concentration (MIC) came out at 1.25 µg/mL (≈ 3.6 µM) in the assay with Staphylococcus aureus [1]; 5 µg/mL (≈ 14.4 µM) with Staphylococcus aureus [2]; 12.5 µg/mL (≈ 36 µM) in the assay with Escherichia coli; 5 µg/mL (≈ 14.4 µM) with Salmonella typhi; 5 µg/mL (≈ 14.4 µM) in the assay with Shigella sonnei; 5 µg/mL (≈ 14.4 µM) with Klebsiella aerogenes. For the same compound, the MIC in the assay with Proteus mirabilis is 12.5 µg/mL (≈ 36 µM).
For the compound `O=C(Cc1cccs1)N[C@@H]1C(=O)N2C(C(=O)O)=C(Cc3cccnc3)CS[C@H]12`, the minimum inhibitory concentration (MIC) turned out to be 0.05 µg/mL (≈ 0.12 µM) in the assay with Staphylococcus aureus [1]; 10 µg/mL (≈ 24.1 µM) in the assay with Staphylococcus aureus [2]; 25 µg/mL (≈ 60.2 µM) with Escherichia coli; 5 µg/mL (≈ 12 µM) in the assay on Salmonella typhi; 25 µg/mL (≈ 60.2 µM) with Shigella sonnei; 25 µg/mL (≈ 60.2 µM) with Klebsiella aerogenes. For the same compound, the MIC with Proteus mirabilis worked out at 25 µg/mL (≈ 60.2 µM).
`O=C(O)C1=C(Cc2ccccc2)CS[C@@H]2[C@H](NC(=O)C(C(=O)Oc3ccccc3)c3ccccc3)C(=O)N12` (stereo not given in full): the MIC with Staphylococcus aureus [1] was 2.5 µg/mL (≈ 4.73 µM); in the assay on Staphylococcus aureus [2] it was 25 µg/mL (≈ 47.3 µM); in the assay on Escherichia coli, over 100 µg/mL; with Salmonella typhi, over 100 µg/mL; in the assay on Shigella sonnei, over 100 µg/mL; in the assay on Klebsiella aerogenes, over 100 µg/mL. Further, in the assay on Proteus mirabilis, the MIC turned out to be 50 µg/mL (≈ 94.6 µM).
Turning to `O=C(O)C1=C(Cc2ccccc2)CS[C@@H]2[C@H](NC(=O)[C@H](O)c3ccccc3)C(=O)N12`, the MIC in the assay on Staphylococcus aureus [1] came out at 0.12 µg/mL (≈ 0.283 µM); in the assay on Staphylococcus aureus [2], 12.5 µg/mL (≈ 29.4 µM); with Escherichia coli it was 125 µg/mL (≈ 294 µM); with Salmonella typhi, 50 µg/mL (≈ 118 µM); with Shigella sonnei it was 50 µg/mL (≈ 118 µM); with Klebsiella aerogenes it was 50 µg/mL (≈ 118 µM). The MIC in the assay on Proteus mirabilis was over 500 µg/mL.
Consider `C[C@@H](N)C(=O)N[C@@H]1C(=O)N2C(C(=O)O)=C(Cc3ccccc3)CS[C@H]12`, for which the MIC is 5 µg/mL (≈ 13.8 µM) in the assay on Staphylococcus aureus [1]; 10 µg/mL (≈ 27.7 µM) with Staphylococcus aureus [2]; over 100 µg/mL with Escherichia coli; over 100 µg/mL with Salmonella typhi; over 100 µg/mL with Shigella sonnei; over 100 µg/mL in the assay on Klebsiella aerogenes. In addition, the MIC with Proteus mirabilis was over 100 µg/mL.
